From ChEMBL document CHEMBL2034845, “Synthesis and in vitro characterization of trans- and cis-[(18)F]-4-methylbenzyl 4-[(pyrimidin-2-ylamino)methyl]-3-fluoropiperidine-1-carboxylates as new potential PET radiotracer candidates for the NR2B subtype N-methyl-D-aspartate receptor” (Eur J Med Chem, 2012)

How the values were obtained:
Cortex = experiment: Drug uptake in Sprague-Dawley rat cortex at 8 nM after 90 mins by autoradiography analysis; format: ADME, tissue-based; conditions: 1.5 h, 0.008 µM
[1] = molecular target: T1, Glutamate receptor ionotropic, NMDA 2B (Rattus norvegicus, UniProt Q00960); experiment: Binding affinity to NMDAR NR2B in Sprague-Dawley rat brain hippocampus; format: tissue-based
Procedure, shortened: (§1)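 Saturation binding on mounted rat brain tissue sections. Sections were pre-incubated twice for 10 min at r.t. in 50 mM Tris-HCl pH 7.4 with 10 mM EDTA, then exposed to free [18F] ligand at 0.15–48 nM. Washes were 5, 5 and 15 min in 50 mM Tris-HCl pH 7.4 at 4 °C, followed by a cold distilled-water dip and drying on a hot plate. Autoradiographic optical densities (DLU/mm²) were converted with spiked brain-homogenate standards. Specific binding was taken as total minus nonspecific for each region. Kd and Bmax were obtained from Scatchard plots.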

Thalamus = experiment: Drug uptake in Sprague-Dawley rat thalamus at 8 nM after 90 mins by autoradiography analysis; format: ADME, tissue-based; conditions: 1.5 h, 0.008 µM
[2] = Lipophilicity, log D of the compound in octanol-[…] at 10 uM after 40 mins by shake flask method; format: physicochemical
Procedure, shortened: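 Shake-flask method. Tubes held 1 mL octanol and 1 mL […] buffer plus [18F] tracer, were stirred for 40 min and centrifuged for 5 min. Two 100 µL aliquots from each phase were gamma-counted. logD7.4 was calculated from the ratio of octanol to aqueous radioactivity. Four tubes were used.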

[3] = molecular target: T1, Glutamate receptor ionotropic, NMDA 2B; experiment: Binding affinity to NMDAR NR2B in Sprague-Dawley rat brain olfactory tubercle; format: tissue-based; procedure, shortened: as §1
Hippocampus = experiment: Drug uptake in Sprague-Dawley rat hippocampus at 8 nM after 90 mins by autoradiography analysis; format: ADME, tissue-based; conditions: 1.5 h, 0.008 µM
[4] = Drug uptake in Sprague-Dawley rat olfactory tubercle at 8 nM after 90 mins by autoradiography analysis; format: ADME, tissue-based; conditions: 1.5 h, 0.008 µM
Nucleic Acid = experiment: Ratio of drug uptake in […] in Sprague-Dawley rat at 8 nM after 90 mins by autoradiography analysis; format: ADME, tissue-based; conditions: 1.5 h, 0.008 µM
[5] = molecular target: T1, Glutamate receptor ionotropic, NMDA 2B; experiment: Binding affinity to NMDAR NR2B in Sprague-Dawley rat brain thalamus; format: tissue-based; procedure, shortened: as §1
[6] = molecular target: T1, Glutamate receptor ionotropic, NMDA 2B; experiment: Binding affinity to NMDAR NR2B in Sprague-Dawley rat brain striatum; format: tissue-based; procedure, shortened: as §1
Cerebellum = experiment: Drug uptake in Sprague-Dawley rat cerebellum at 8 nM after 90 mins by autoradiography analysis; format: ADME, tissue-based; conditions: 1.5 h, 0.008 µM
Brain = experiment: Drug uptake in Sprague-Dawley rat brain at 8 nM after 90 mins by autoradiography analysis in presence of 10 uM Ro 256981; format: ADME, tissue-based; conditions: 1.5 h, 0.008 µM
[7] = molecular target: T1, Glutamate receptor ionotropic, NMDA 2B; experiment: Binding affinity to NMDAR NR2B in Sprague-Dawley rat brain cortex; format: tissue-based; procedure, shortened: as §1
Striatum = experiment: Binding to Sprague-Dawley rat striatum sections at 8 nM after 90 mins by autoradiography analysis; conditions: in vitro, 1.5 h, 0.008 µM
[8] = Drug uptake in Sprague-Dawley rat forebrain at 8 nM after 90 mins by autoradiography analysis; conditions: 1.5 h, 0.008 µM
[9] = molecular target: Glutamate receptor ionotropic, NMDA 2B (Rattus norvegicus) (UniProt Q00960); experiment: Binding affinity to NMDAR NR2B in Sprague-Dawley rat brain cortex assessed per mg of protein; format: tissue-based; conditions: tested as the 18F-labelled form; procedure, shortened: as §1
[10] = molecular target: Glutamate receptor ionotropic, NMDA 2B (Rattus norvegicus) (UniProt Q00960); experiment: Ratio of Bmax to Kd at NMDAR NR2B in Sprague-Dawley rat brain olfactory tubercle; format: tissue-based; conditions: tested as the 18F-labelled form
Procedure, shortened: (§2)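 Bmax/Kd ratio for each brain region. Bmax and Kd came from Scatchard analysis of specific autoradiographic binding on rat brain sections. Free [18F] ligand ran from 0.15 to 48 nM, with Tris-HCl pH 7.4 pre-incubation and cold washes. Radioactivity was calibrated against spiked tissue-homogenate standards.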

[11] = molecular target: Glutamate receptor ionotropic, NMDA 2B (Rattus norvegicus) (UniProt Q00960); experiment: Ratio of Bmax to Kd at NMDAR NR2B in Sprague-Dawley rat brain hippocampus; format: tissue-based; conditions: tested as the 18F-labelled form; procedure, shortened: as §2
[12] = molecular target: Glutamate receptor ionotropic, NMDA 2B (Rattus norvegicus) (UniProt Q00960); experiment: Binding affinity to NMDAR NR2B in Sprague-Dawley rat brain thalamus assessed per mg of protein; format: tissue-based; conditions: tested as the 18F-labelled form; procedure, shortened: as §1
[13] = molecular target: Glutamate receptor ionotropic, NMDA 2B (Rattus norvegicus) (UniProt Q00960); experiment: Binding affinity to NMDAR NR2B in Sprague-Dawley rat brain striatum assessed per mg of protein; format: tissue-based; conditions: tested as the 18F-labelled form; procedure, shortened: as §1
[14] = molecular target: Glutamate receptor ionotropic, NMDA 2B (Rattus norvegicus) (UniProt Q00960); experiment: Ratio of Bmax to Kd at NMDAR NR2B in Sprague-Dawley rat brain thalamus; format: tissue-based; conditions: tested as the 18F-labelled form; procedure, shortened: as §2
[15] = molecular target: Glutamate receptor ionotropic, NMDA 2B (Rattus norvegicus) (UniProt Q00960); experiment: Binding affinity to NMDAR NR2B in Sprague-Dawley rat brain olfactory tubercle assessed per mg of protein; format: tissue-based; conditions: tested as the 18F-labelled form; procedure, shortened: as §1
[16] = molecular target: Glutamate receptor ionotropic, NMDA 2B (Rattus norvegicus) (UniProt Q00960); experiment: Ratio of Bmax to Kd at NMDAR NR2B in Sprague-Dawley rat brain striatum; format: tissue-based; conditions: tested as the 18F-labelled form; procedure, shortened: as §2
[17] = molecular target: Glutamate receptor ionotropic, NMDA 2B (Rattus norvegicus) (UniProt Q00960); experiment: Ratio of Bmax to Kd at NMDAR NR2B in Sprague-Dawley rat brain cortex; conditions: tested as the 18F-labelled form; procedure, shortened: as §2
[18] = molecular target: Glutamate receptor ionotropic, NMDA 2B (Rattus norvegicus) (UniProt Q00960); experiment: Binding affinity to NMDAR NR2B in Sprague-Dawley rat brain hippocampus assessed per mg of protein; format: tissue-based; conditions: tested as the 18F-labelled form; procedure, shortened: as §1

T1 sequence (Q00960 whole entry): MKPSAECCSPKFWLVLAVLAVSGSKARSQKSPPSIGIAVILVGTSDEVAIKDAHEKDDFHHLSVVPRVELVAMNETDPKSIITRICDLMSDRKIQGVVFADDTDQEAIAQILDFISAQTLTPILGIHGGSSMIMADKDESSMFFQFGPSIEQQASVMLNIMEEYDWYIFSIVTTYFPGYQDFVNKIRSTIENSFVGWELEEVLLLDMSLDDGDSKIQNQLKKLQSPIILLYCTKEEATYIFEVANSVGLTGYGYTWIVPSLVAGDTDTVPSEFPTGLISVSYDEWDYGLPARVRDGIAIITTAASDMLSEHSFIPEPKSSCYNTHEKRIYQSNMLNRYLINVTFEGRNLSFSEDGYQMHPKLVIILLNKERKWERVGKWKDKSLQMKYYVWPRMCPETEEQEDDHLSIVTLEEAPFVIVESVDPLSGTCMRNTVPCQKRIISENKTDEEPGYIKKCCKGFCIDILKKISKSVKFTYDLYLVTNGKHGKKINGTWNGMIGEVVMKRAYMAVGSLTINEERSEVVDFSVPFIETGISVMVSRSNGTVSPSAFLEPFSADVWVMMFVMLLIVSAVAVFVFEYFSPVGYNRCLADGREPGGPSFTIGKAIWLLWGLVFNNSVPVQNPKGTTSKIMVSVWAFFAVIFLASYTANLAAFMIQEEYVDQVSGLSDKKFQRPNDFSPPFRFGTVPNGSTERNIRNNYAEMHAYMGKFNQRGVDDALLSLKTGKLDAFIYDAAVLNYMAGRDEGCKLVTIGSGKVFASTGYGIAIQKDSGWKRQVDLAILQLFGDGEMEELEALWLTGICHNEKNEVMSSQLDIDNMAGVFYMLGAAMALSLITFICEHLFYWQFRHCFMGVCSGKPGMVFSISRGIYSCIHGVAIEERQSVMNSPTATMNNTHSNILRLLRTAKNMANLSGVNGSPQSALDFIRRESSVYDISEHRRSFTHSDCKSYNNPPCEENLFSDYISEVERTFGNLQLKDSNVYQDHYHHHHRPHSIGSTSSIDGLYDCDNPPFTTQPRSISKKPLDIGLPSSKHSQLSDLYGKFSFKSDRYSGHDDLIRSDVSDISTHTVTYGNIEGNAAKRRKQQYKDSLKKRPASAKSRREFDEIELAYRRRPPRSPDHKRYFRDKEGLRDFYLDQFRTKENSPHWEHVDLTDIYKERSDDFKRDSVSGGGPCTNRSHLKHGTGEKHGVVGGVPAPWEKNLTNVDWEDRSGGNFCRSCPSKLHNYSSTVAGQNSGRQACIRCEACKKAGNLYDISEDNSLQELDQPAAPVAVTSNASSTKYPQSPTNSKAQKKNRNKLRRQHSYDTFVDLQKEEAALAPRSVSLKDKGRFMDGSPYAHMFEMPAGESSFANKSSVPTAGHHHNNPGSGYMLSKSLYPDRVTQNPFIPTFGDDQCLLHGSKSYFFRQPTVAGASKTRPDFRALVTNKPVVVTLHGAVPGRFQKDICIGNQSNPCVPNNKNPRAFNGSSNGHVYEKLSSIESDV
Glutamate receptor ionotropic, NMDA 2B (Rattus norvegicus), sequence (Q00960 27-1482 limits assumed): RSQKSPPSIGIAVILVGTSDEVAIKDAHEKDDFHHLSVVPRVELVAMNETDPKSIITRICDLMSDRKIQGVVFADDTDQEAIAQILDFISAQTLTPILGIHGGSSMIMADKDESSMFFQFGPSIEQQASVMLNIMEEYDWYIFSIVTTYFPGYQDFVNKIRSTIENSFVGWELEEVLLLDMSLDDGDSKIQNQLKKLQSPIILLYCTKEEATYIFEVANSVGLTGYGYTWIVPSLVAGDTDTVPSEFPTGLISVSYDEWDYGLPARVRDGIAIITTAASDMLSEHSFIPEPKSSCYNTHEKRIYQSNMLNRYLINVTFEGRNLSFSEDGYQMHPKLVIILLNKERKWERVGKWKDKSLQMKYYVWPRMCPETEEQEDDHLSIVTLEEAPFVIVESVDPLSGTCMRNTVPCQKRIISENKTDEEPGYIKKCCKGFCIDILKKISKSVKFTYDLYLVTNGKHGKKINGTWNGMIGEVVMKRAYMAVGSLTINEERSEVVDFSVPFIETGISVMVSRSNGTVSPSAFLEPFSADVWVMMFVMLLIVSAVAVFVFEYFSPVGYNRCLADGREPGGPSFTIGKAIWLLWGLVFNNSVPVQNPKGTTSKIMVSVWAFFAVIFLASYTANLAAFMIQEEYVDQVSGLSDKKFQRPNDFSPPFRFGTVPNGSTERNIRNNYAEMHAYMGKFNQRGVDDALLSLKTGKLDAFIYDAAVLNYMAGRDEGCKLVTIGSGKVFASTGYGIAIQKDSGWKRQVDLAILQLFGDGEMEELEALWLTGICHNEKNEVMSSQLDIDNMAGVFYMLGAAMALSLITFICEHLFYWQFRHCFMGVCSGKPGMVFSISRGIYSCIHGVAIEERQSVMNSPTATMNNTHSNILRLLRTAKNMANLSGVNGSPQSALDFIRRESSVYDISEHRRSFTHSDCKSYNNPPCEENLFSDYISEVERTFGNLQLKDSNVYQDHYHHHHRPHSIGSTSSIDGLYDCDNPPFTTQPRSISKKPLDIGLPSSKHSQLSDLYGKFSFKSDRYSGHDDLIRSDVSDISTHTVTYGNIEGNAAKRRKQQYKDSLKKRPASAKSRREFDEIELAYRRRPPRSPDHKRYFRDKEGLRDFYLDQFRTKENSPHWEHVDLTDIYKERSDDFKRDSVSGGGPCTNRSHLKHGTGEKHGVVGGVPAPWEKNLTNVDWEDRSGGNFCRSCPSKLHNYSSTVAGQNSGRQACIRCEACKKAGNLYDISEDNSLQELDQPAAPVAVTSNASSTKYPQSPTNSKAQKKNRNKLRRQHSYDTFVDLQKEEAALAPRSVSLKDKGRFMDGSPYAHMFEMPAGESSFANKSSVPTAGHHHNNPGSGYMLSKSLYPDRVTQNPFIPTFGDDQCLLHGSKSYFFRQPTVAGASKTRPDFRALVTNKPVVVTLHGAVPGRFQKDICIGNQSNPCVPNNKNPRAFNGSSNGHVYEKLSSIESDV

Drug uptake (Cortex) | Kd [1] [nM] | Drug uptake (Thalamus) [%] | logD at 40 min, 10 µM [2] | Kd [3] [nM] | Drug uptake (Hippocampus) [%] | Drug uptake [4] | Ratio (Nucleic Acid) | Kd [5] [nM] | Kd [6] [nM] | Drug uptake (Cerebellum) | Drug uptake (Brain) | Kd [7] [nM] | Drug uptake (Striatum) | Drug uptake [8] | Bmax [9] [pmol] | Ratio [10] | Ratio [11] | Bmax [12] [pmol] | Bmax [13] [pmol] | SMILES | also measured
Active | 9.1 | 76 | 2.8 | 5.9 | 91 | Not Active | 12.1 | 15.2 | 9.3 | Not Active | Not Active | 9.8 | Active | Active |  |  |  |  |  | Cc1ccc(COC(=O)N2CC[C@H](CNc3ncccn3)[C@H]([18F])C2)cc1 (racemic) | 
Active | 7.1 | 62 | 2.66 | 1.9 | 84 | Not Active | 6.4 | 5.4 | 5.1 | Not Active | Not Active | 3.2 | Active | Active |  |  |  |  |  | Cc1ccc(COC(=O)N2CC[C@@H](CNc3ncccn3)[C@H]([18F])C2)cc1 (racemic) | 
 |  |  |  |  |  |  |  |  |  |  |  |  |  |  | 0.77 | 37 | 22 | 0.86 | 1.05 | Cc1ccc(COC(=O)N2CC[C@@H](CNc3ncccn3)[C@H](F)C2)cc1 (racemic) | Ratio [14]: 17; Bmax [15]: 0.69 pmol; Ratio [16]: 21; Ratio [17]: 25; Bmax [18]: 1.58 pmol
 |  |  |  |  |  |  |  |  |  |  |  |  |  |  | 1.5 | 18 | 19 | 1.12 | 1.41 | Cc1ccc(COC(=O)N2CC[C@H](CNc3ncccn3)[C@H](F)C2)cc1 (racemic) | Ratio [14]: 8; Bmax [15]: 1.05 pmol; Ratio [16]: 15; Ratio [17]: 15; Bmax [18]: 1.65 pmol
